MT stabilize HCS – microtubule stabilizers in HeLa cells, primary screen, imaging, high-content imaging. HeLa tubulin immunostaining HCS, 24 h; share of cells brighter than vehicle mean+2SD. % tubulin-high responders, % at 10 µM. 0.83% of 200,000 active. AID 2205, 2009;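 active means plate Z-score above 3 for both tubulin-high and condensed-nucleus cell shares, with cell loss under 80%, at 10 µM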;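 further: anti alpha tubulin signal scored within the nucleus-defined area of each cell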
Dynein cargo inh – inhibitors of GR-EGFP nuclear translocation, primary screen, dynein cargo transport inhibitor project, imaging, high-content, 3617.4 mouse cells; AID 1381, 2008; test concentration mostly 20 µM; stimulated with dexamethasone, 1 µM; active compounds read low; 0.47% of 220,000 active; z-score, hits read low;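 active means plate z-score of nuclear minus cytoplasmic receptor signal below a set negative limit, without overly bright fluorescence or cell loss, cut at about -3.5 in these data, passing the limit was not always enough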;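 further: z-score of nuclear minus cytoplasmic ring GR-EGFP intensity difference per well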
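Buffer or medium: tet-free, stripped-serum medium; Also added: dexamethasone, 1.0 µM final; Technique: high-content fluorescence imaging after fixation; Times: 48 h induction, 1 h compound, 30 min dex at 37 °C; Read-out: per-cell GR-EGFP intensity, nucleus versus surrounding cytoplasmic ring, well-averaged.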
Ins promoter up – insulin promoter activators in MIN6 cells, imaging, high-content screening, mouse beta cells; MIN6 insulin promoter-GFP reporter; active compounds read high; 0.3% of 190,000 active; z-score at 5 µM;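 active means z-score above 3 at 5 µM with at least 500 cells counted in the well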
Autophagy HCS – autophagy modulators in MEF cells, primary screen, imaging, high-content, MEF GFP-LC3; calls only at 10 µM (by protocol); 0.98% of 190,000 active; MEF GFP-LC3 puncta imaging; test concentration mostly 10 µM; AID 463193, 2010;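 active means percentage of spot-positive cells more than 3 SD above its plate mean, without a fluorescence outlier flag or 80% toxicity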;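 further: spot-positive cell cutoff set from DMSO-treated cells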
b-catenin transl – modulators of beta-catenin nuclear translocation, primary screen, imaging, HeLa cells, immunofluorescence, high-content. 0.3% of 190,000 active. nuclear translocation activity, % at 5 µM;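 active means nuclear translocation activity above 50% at 5 µM, with a well cell count of 50 or more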;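 further: per-cell ratio of nuclear to cytoplasmic median beta-catenin stain intensity; plate controls were DMSO negative control for no effect and GSK-3 inhibitor IX positive control for full effect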
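Technique: fluorescence imaging of beta-catenin antibody stain plus DAPI / Material: human HeLa cell line / Incubation: compound treatment 24 h, 37°C, 5% CO2 / Read-out basis: % activation of per-cell nuclear versus cytoplasmic median beta-catenin signal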
Numbers without * were called inactive; i = inactive; ? = inconclusive; · = no result given; + = active, no number. An excerpt weighted towards active compounds, which were near 2.3% of everything screened.

SMILES	MT stabilize HCS	Dynein cargo inh	Ins promoter up	Autophagy HCS	b-catenin transl
COc1ccc(CN(C(C)=O)c2cccc(C)c2C)cc1	43.0*	0.511	0.42	i	10.3
O=C(COC(=O)Cn1cnc2ccccc21)Nc1cccc(S(=O)(=O)N2CCOCC2)c1	1.4	0.171	-0.49	i	0.5
O=[N+]([O-])c1ccc(N/N=C/c2c[nH]c3ccccc23)c(S(=O)(=O)Nc2ccc(Cl)cc2)c1	3.9	-2.56	·	+	1.4
COc1ccccc1NC(=S)N(Cc1ccco1)Cc1cc2cccc(C)c2[nH]c1=O	4.5	0.525	-1.31	i	5.2
CCOC(=O)c1ccccc1OC(=O)CS(=O)c1ccccc1[N+](=O)[O-] (centres undefined)	2.5	-0.955	0.08	i	-0.2
COc1ccc(/C=N/NC(=O)CCn2c3ccccc3c3ccccc32)cc1O	18.5*	-0.66	-0.28	i	52.9*
N#Cc1ccc(/C=N/N=C(N)N)cc1	2.3	2.4	0.01	i	-3.4
COc1ccc(C(=O)CSc2nc(N)nc(SC)c2C#N)cc1	1.6	0.132	-0.61	i	1.8
O=C(O)c1ccc(N2C(=O)/C(=C/C=C/c3ccccc3)SC2=S)cc1	1.1	-1.14	-0.51	i	-2.5
C(=C\c1ccccc1)/CSc1nnc(-c2ccccc2)n1Cc1ccco1	23.2*	0.298	-0.65	i	141.1*
Cc1cc(=O)oc2cc(OCC3CC(c4ccc(Br)cc4)=NO3)ccc12 (centres undefined)	20.4*	0.256	-0.29	i	0.2
CCOc1nc(NC(=O)NC(=O)c2ccccc2)nc(-c2ccccc2)n1	3.9	-0.314	-0.2	+	-1.6
CCC1CCCCN1CC(=O)c1c(C)[nH]c2ccc(OC)cc12 (centres undefined)	·	0.166	-0.09	·	-5.6
O=S(=O)(c1ccc2nc(-c3ccccc3)[nH]c2c1)N1CCN(c2ccc(Cl)cc2)CC1	16.0*	0.379	-0.44	i	-2.9
COc1cccc(C2=NOC(C(=O)NCc3cccs3)C2)c1 (centres undefined)	21.9*	1.45	-0.2	i	97.8*
Cn1c2ccccc2n2c(=O)c(Cl)c(-c3ccccc3)c(C#N)c12	2.1	1.2	-0.29	+	-0.9
N#C/C(=C/c1ccc(N2CCOCC2)o1)c1ccc(Br)cc1	4.5	-8.57	·	+	19.1
COc1ccc(C2CC(c3ccc4ccccc4c3)=NN2C(=O)CNC2CCCCC2)cc1 (centres undefined)	2.6	0.717	-0.75	+	0.3
COc1ccc(-c2nn(-c3ccccc3)cc2C(=O)O)cc1	1.6	-0.982	0.76	i	0.1
CCCCc1nc2sc3c(SCCN(C)C)ncnc3c2c2c1CCC2	·	1.32	-1.2	·	4.2
O=C(NCc1cccs1)C1CCCN(S(=O)(=O)c2cnc[nH]2)C1 (centres undefined)	2.5	-0.581	-0.94	+	·
CN1CCN(c2ccc(CNS(=O)(=O)c3ccsc3)cc2)CC1	·	0.403	0.33	·	0.2
O=C(N/N=C/c1cccs1)c1cc(-c2ccncc2)nc2ccccc12	5.1	-0.257	-0.09	i	61.2*
CC1=C[C@H]2OC(=O)[C@@H](C)[C@H]2C[C@@H]2[C@H]1C[C@@H](O)[C@@]2(C)O	·	1.27	·	·	0.2
CN(C)CCN(Cc1ccco1)C(=O)c1cc2c(Cl)nc3ccccc3c2s1	3.3	-0.241	-0.36	i	3.7
SMILES	MT stabilize HCS	Dynein cargo inh	Ins promoter up	Autophagy HCS	b-catenin transl
O=C(Cn1c(O)c(/C=C2\C=Nc3ccccc32)sc1=O)Nc1ccc2c(c1)OCO2	2.3	-0.0665	0.32	+	-0.1
Fc1ccc(C2NCCn3cccc32)cc1 (centres undefined)	4.3	0.356	3.94*	i	-0.9
CCOC(=O)c1c(C)oc2c1c(CN1CCN(C(=O)OCC)CC1)c(O)c1ccccc12	5.2	-1.61	-0.08	i	-1.3
CC1CN(c2ccc(NC(=S)NNCCC#N)cc2)CC(C)O1 (centres undefined)	·	1.22	-0.25	·	-0.1
COCC1CCCN(Cc2nc(C(c3ccccc3)c3ccccc3)no2)C1 (centres undefined)	3.5	-0.237	0.12	+	-2.3
CCc1ccc(-c2nc(C(N)=O)c3[nH]c(=O)n(-c4ccccc4OC)c3n2)cc1	17.2*	-0.457	-0.06	i	-0.8
CC(C)(C)OC(=O)N1CCC[C@H]1c1nnc(SCc2cccc(Cl)c2)o1	·	-0.00718	-0.26	·	-1.2
CCCCNC(=S)N(C)/N=C/c1c(C)[nH]c2ccccc12	2.0	-0.12	0.81	+	·
Cc1cc(=O)oc2cc(OCC(=O)OCC(=O)NC3CC3)ccc12	3.2	-0.46	3.8*	i	-1.3
Cc1ccc(C(=O)c2cc([N+](=O)[O-])ccc2N2CCCCC2)cc1C	4.2	0.385	-0.16	i	77.9*
Cc1ccc(C)c(CSc2nc3[nH]ncc3c(=O)[nH]2)c1	22.9*	-0.0996	-0.25	i	20.6
Cc1nc(/C(=N/O)C(N)=O)cs1	·	-0.442	-0.21	·	-3.3
CCOc1cc(C(=O)Nc2cnccn2)cc(OCC)c1OCC	38.0*	0.258	·	i	4.4
O=C(Nc1ccccc1)c1sc(N2CCOCC2)nc1-c1ccccc1	3.6	0.88	0.33	i	-0.1
C(=C\c1ccccc1)/CSc1nnc(-c2ccncc2)n1Cc1ccco1	3.7	1.07	-0.65	i	-6.4
COc1ccccc1-c1nc(C#N)c(NCCCn2ccnc2)o1	·	-0.129	-0.12	·	-0.9
Cc1ccc(NC(=O)/C(C#N)=C(\N)C(Cl)(Cl)Cl)nc1	2.6	-3.44	-0.09	+	1.7
N=c1c2c(-c3ccccc3)c(-c3ccccc3)n(Cc3ccco3)c2ncn1Cc1ccccc1	5.4	-0.905	·	+	·
CCOC(=O)C1CCN(C(=O)c2ccc(CNS(=O)(=O)c3ccc(OC)cc3)cc2)CC1	2.7	-0.28	-0.24	+	-0.3
CC(C)CN=C(NS(=O)(=O)c1ccccc1)C(Cl)(Cl)Cl	5.6	-2.73	?	i	51.7*
Cc1c(C(=O)O)[nH]c2c1C(=O)CC(c1ccccc1)C2 (centres undefined)	2.6	-0.766	1.44	i	-0.4
Cc1ccccc1Cn1c(=N)n(CC(O)c2ccco2)c2ccccc21 (centres undefined)	2.1	-0.563	-1.12	i	0.0
CCN(CC)S(=O)(=O)c1ccc2oc(C(=O)NCC3COc4ccccc4O3)c(C)c2c1 (centres undefined)	23.1	0.0753	-2.95	+	·
Cc1ccc2cc(CN(Cc3ccco3)C(=O)c3cccs3)c(=O)[nH]c2c1	34.5*	0.647	-0.05	i	·
COCCOC(=O)c1[nH]c2c(c1C)C(=O)CC(c1ccc(N(C)C)cc1)C2 (centres undefined)	2.0	-0.514	0.57	i	-0.9
CCc1cccc(CC)c1N(COC)C(=O)Cn1ccccc1=N	3.9	0.11	0.97	+	-2.7
Cn1c(SCC(=O)N2c3ccccc3Sc3ccccc32)nc2ccccc21	2.7	1.51	0.45	i	-0.1
Cc1cccc(C)c1OCCNC(=O)C(=O)NCc1ccco1	10.5	-0.21	-0.12	i	59.4*
Cc1cccc(OCc2nnc(SCC(=O)O)n2Cc2ccccc2)c1	4.9	-0.298	1.78	i	-1.0
CN(C)S(=O)(=O)c1ccc(C(=O)OCCn2cnc3c2c(=O)n(C)c(=O)n3C)cc1	3.1	0.0463	-0.07	i	·
